According to ChEMBL document CHEMBL2086314, “Synthesis and anticonvulsant activity of new N-Mannich bases derived from 3-(2-fluorophenyl)- and 3-(2-bromophenyl)-pyrrolidine-2,5-diones. Part II” (Bioorg Med Chem, 2012):
Calls of active or inactive are those of the source. No cut-off for these calls is given here.

Columns and labels:
[1] = tested on: Rattus norvegicus; assay: Anticonvulsant activity in Sprague-Dawley rat assessed as protection from maximum electric shock-induced seizures at 30 mg/kg, po measured after 0.25 hrs; format: functional
Method in brief: (§1)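 Male Sprague–Dawley rats, four per group, given 30 mg/kg orally as a suspension in 0.5% methylcellulose/water. MES stimulus 150 mA, 60 Hz, 0.2 s via corneal electrodes. Tested at 0.25, 0.5, 1, 2 and 4 h; value is rats protected out of four.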

[2] = tested on: Mus musculus; assay: Anticonvulsant activity in CF-1 albino mouse assessed as protection from maximal electric shock-induced seizures at 100 mg/kg, ip measured after 0.25 hrs; format: functional, organism-based; set-up: dose 100 mg/kg
[3] = tested on: Mus musculus; assay: Anticonvulsant activity in CF-1 albino mouse assessed as protection against 6 Hz psychomotor seizure at 100 mg/kg, ip measured after 0.5 hrs; format: functional; conditions: route intraperitoneal
Method in brief: (§2)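 6-Hz psychomotor seizure in male CF-1 mice, compound suspended in 0.5% methylcellulose/water, given ip (100 or 75 mg/kg). Corneal stimulation with 0.2 ms monopolar rectangular pulses at 6 Hz for 3 s, 32 mA, constant-current device. Protected if normal exploratory behaviour resumes within 10 s. Tested 0.25–4 h after dosing; value is mice protected out of four.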

[4] = tested on: Mus musculus; assay: Neurotoxicity in CF-1 albino mouse assessed as motor impairment at 300 mg/kg, ip measured after 0.5 hrs by rotarod test; format: toxicity, organism-based; set-up: dose 300 mg/kg, route intraperitoneal; conditions: in vivo
Method in brief: (§3)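 Rotarod neurotoxicity in male CF-1 mice given ip doses of 30, 100 or 300 mg/kg (0.5% methylcellulose suspension), examined 0.5 and 4 h after dosing. Impairment means failing to hold balance on the rod for 1 min. Value is the minimum dose causing toxicity in half or more of the animals; response comments are recorded.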

[5] = tested on: Rattus norvegicus; assay: Neurotoxicity in Sprague-Dawley rat assessed as motor impairment at 30 mg/kg, po by rotarod test; format: toxicity, organism-based; set-up: dose 30 mg/kg, route oral; conditions: in vivo
Method in brief: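 Male Sprague–Dawley rats, four animals, oral 30 mg/kg in 0.5% methylcellulose/water. Motor impairment on the rotarod (failure to keep balance for 1 min) assessed alongside MES at five times from 0.25 to 4 h.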

[6] = tested on: Mus musculus; assay: Anticonvulsant activity in ip dosed CF-1 albino mouse assessed as protection from maximal electric shock-induced seizures measured after 4 hrs; format: functional; conditions: read-out: MED
Method in brief: (§4)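 Male CF-1 mice dosed ip at 30, 100 or 300 mg/kg, suspension in 0.5% methylcellulose/water. MES: corneal electrodes primed with electrolyte containing anaesthetic, 50 mA, 60 Hz, 0.2 s. Examined 0.5 and 4 h after dosing. Value is the minimum dose protecting half or more of the animals.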

[7] = tested on: Mus musculus; assay: Neurotoxicity in CF-1 albino mouse assessed as motor impairment at 300 mg/kg, ip measured after 4 hrs by rotarod test; format: toxicity, organism-based; set-up: dose 300 mg/kg, route intraperitoneal; conditions: in vivo; method in brief: as §3
[8] = Neurotoxicity in ip dosed CF-1 albino mouse assessed as motor impairment by rotarod test; format: toxicity, organism-based; conditions: in vivo
[9] = tested on: Mus musculus; assay: Anticonvulsant activity in ip dosed maximal electric shock-induced CF-1 albino mouse assessed as time of peak effect; format: functional
Method in brief: (§5)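 ED50 and TD50 determined in male CF-1 mice after ip dosing (0.5% methylcellulose suspension) at the previously estimated time of peak effect. MES 50 mA, 60 Hz, 0.2 s. Groups of eight, with doses varied until at least three points fell between 10–90% protection or motor impairment. Regression gives ED50/TD50 with 95% confidence intervals; PI = TD50/ED50.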

[10] = tested on: Mus musculus; assay: Anticonvulsant activity in ip dosed CF-1 albino mouse assessed as protection from maximal electric shock-induced seizures; format: functional; method in brief: as §5
[11] = tested on: Mus musculus; assay: Anticonvulsant activity in CF-1 albino mouse assessed as protection against 6 Hz psychomotor seizure at 100 mg/kg, ip measured after 4 hrs; format: functional; conditions: route intraperitoneal; method in brief: as §2
[12] = tested on: Rattus norvegicus; assay: Anticonvulsant activity in Sprague-Dawley rat assessed as protection from maximum electric shock-induced seizures at 30 mg/kg, po measured after 1 hr; format: functional; method in brief: as §1
[13] = tested on: Mus musculus; assay: Anticonvulsant activity in CF-1 albino mouse assessed as protection against 6 Hz psychomotor seizure at 100 mg/kg, ip measured after 0.25 hrs; format: functional; conditions: route intraperitoneal; method in brief: as §2
[14] = tested on: Mus musculus; assay: Anticonvulsant activity in CF-1 albino mouse assessed as protection from maximal electric shock-induced seizures at 100 mg/kg, ip measured after 1 hr; format: functional, organism-based; set-up: dose 100 mg/kg
[15] = organism: Mus musculus; assay: Protective index, ratio of TD50 for CF-1 albino mouse to ED50 for CF-1 albino mouse assessed as protection from maximum electric shock-induced seizures; format: functional; method in brief: as §5
[16] = tested on: Mus musculus; assay: Anticonvulsant activity in ip dosed CF-1 albino mouse assessed as protection from maximal electric shock-induced seizures measured after 0.5 hrs; format: functional; conditions: read-out: MED; method in brief: as §4
[17] = tested on: Rattus norvegicus; assay: Anticonvulsant activity in Sprague-Dawley rat assessed as protection from maximum electric shock-induced seizures at 30 mg/kg, po measured after 0.5 hrs; format: functional; method in brief: as §1
[18] = tested on: Mus musculus; assay: Anticonvulsant activity in CF-1 albino mouse assessed as protection against 6 Hz psychomotor seizure at 100 mg/kg, ip measured after 1 hr; format: functional; conditions: route intraperitoneal; method in brief: as §2
[19] = tested on: Rattus norvegicus; assay: Anticonvulsant activity in Sprague-Dawley rat assessed as protection from maximum electric shock-induced seizures at 30 mg/kg, po measured after 2 hrs; format: functional; method in brief: as §1
[20] = tested on: Mus musculus; assay: Anticonvulsant activity in CF-1 albino mouse assessed as protection against 6 Hz psychomotor seizure at 100 mg/kg, ip measured after 2 hrs; format: functional; conditions: route intraperitoneal; method in brief: as §2
[21] = tested on: Rattus norvegicus; assay: Anticonvulsant activity in Sprague-Dawley rat assessed as protection from maximum electric shock-induced seizures at 30 mg/kg, po measured after 4 hrs; format: functional; method in brief: as §1
[22] = tested on: Mus musculus; assay: Neurotoxicity in CF-1 albino mouse assessed as tonic extension at 300 mg/kg, ip measured after 0.5 hrs by rotarod test; format: toxicity, organism-based; set-up: dose 300 mg/kg, route intraperitoneal; conditions: in vivo; method in brief: as §3
[23] = tested on: Mus musculus; assay: Anticonvulsant activity in CF-1 albino mouse assessed as protection from maximal electric shock-induced seizures at 300 mg/kg, ip measured after 0.5 hrs; format: functional, organism-based; set-up: dose 300 mg/kg; method in brief: as §4
[24] = tested on: Mus musculus; assay: Anticonvulsant activity in CF-1 albino mouse assessed as protection from maximal electric shock-induced seizures at 300 mg/kg, ip measured after 4 hrs; format: functional, organism-based; set-up: dose 300 mg/kg; method in brief: as §4
[25] = tested on: Mus musculus; assay: Neurotoxicity in ip dosed CF-1 albino mouse assessed as motor impairment measured after 0.5 hrs by rotarod test; format: toxicity, organism-based; conditions: in vivo; method in brief: as §3
[26] = tested on: Mus musculus; assay: Anticonvulsant activity in CF-1 albino mouse assessed as protection against subcutaneous pentylenetetrazol-induced seizures at 300 mg/kg, ip measured after 0.5 hrs; format: functional, organism-based; set-up: dose 300 mg/kg
Method in brief: (§6)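 scPTZ test in male CF-1 mice. Compound suspended in 0.5% methylcellulose/water, ip at 30, 100 or 300 mg/kg. Pentylenetetrazole 85 mg/kg (CD97, clonic seizures lasting at least 5 s) given subcutaneously at the test time, read at 0.5 and 4 h. Value is the minimum dose protecting half or more of the animals.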

[27] = tested on: Mus musculus; assay: Anticonvulsant activity in CF-1 albino mouse assessed as protection against subcutaneous pentylenetetrazol-induced seizures at 300 mg/kg, ip measured after 4 hrs; format: functional, organism-based; set-up: dose 300 mg/kg; method in brief: as §6

## O=C1CC(c2ccccc2F)C(=O)N1CN1CCN(c2cccc(C(F)(F)F)c2)CC1 (racemic)
[1]
  Activity: 25%
[2]
  Activity: Active
[3]
  Activity: 75%
[4]
  Activity: Non-toxic
[5]
  Activity: Non-toxic
[6]
  minimal effective dose: 100 mg/kg
[7]
  Activity: Non-toxic
[8]
  TD50: > 500 mg/kg
[9]
  Time: 4 h
[10]
  ED50: 41.4 mg/kg
[11]
  Activity: 25%
[12]
  Activity: 100%
[13]
  Activity: 25%
[14]
  Activity: Active
[15]
  Ratio TD50/ED50: >12.09
[16]
  minimal effective dose: 300 mg/kg
[17]
  Activity: 100%
[18]
  Activity: 0%
[19]
  Activity: 100%
[20]
  Activity: 25%
[21]
  Activity: 50%

## Cl.O=C1CC(c2ccccc2Br)C(=O)N1CN1CCN(Cc2ccccc2)CC1 (racemic)
[22]
  Activity: Toxic
[23]
  Activity: inactive
[24]
  Activity: inactive
[7]
  Activity: Non-toxic
[25]
  MTC: 300 mg/kg
[26]
  Activity: inactive
[27]
  Activity: inactive
